Our source for the Time and pKa values is ChEMBL document CHEMBL3244398, “Oxidative and cardiovascular studies on natural and synthetic catecholamines” (J Med Chem, 1978).

In series [1] the test system is Rattus norvegicus. Nature of the series: Acute pressor activity in iv dosed Sprague-Dawley rat assessed as duration of arterial systolic blood pressure by 30 mmHg maintenance. Type of series: functional, Artery. In short, it runs like this: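 Iv jugular-cannula dosing was used in male normotensive Sprague-Dawley rats (380 ± 20 g), with arterial pressure recorded by carotid cannula and transducer. Six doses over a tenfold range were each given to four animals. Duration is the seconds for which blood pressure was […].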

Series [2] in a line: physchem.

As usually defined, the pKa is the pH at which an ionisable group is half protonated. With `CNCC(OC)c1ccc(O)c(O)c1.Cl` (racemic), the Time in series [1] came to 21 s. In addition, the pKa in series [2] is 9.5. In series [2], `CNC` [DIMETHYLAMINE] displayed a pKa of 10.8.

For the molecule `C[C@@H](N)Cc1ccc(O)c(O)c1`, in series [1], the Time was 20 s. For the molecule `NCC(O)c1ccc(O)c(O)c1` (racemic), in series [1], the Time is recorded as 32 s. This molecule returned a pKa in series [2] of 9. The like results for `CNCCc1ccc(O)c(O)c1` [DEOXIEPINEPHRINE] were, in that order, 18 s and 10.5. Take `CC(N)Cc1ccc(O)c(O)c1` (racemic): the Time in series [1] came out at 22 s. Besides, in series [2], the pKa is 10. Consider `CNC[C@H](O)c1ccc(O)c(O)c1` [EPINEPHRINE], for which, in series [1], the Time came out at 12 s. This molecule gave a pKa in series [2] of 9.5.

`CN` [METHYLAMINE] returned a pKa in series [2] of 10.6. Regarding `NCCc1ccc(O)c(O)c1` [DOPAMINE], the Time in series [1] was determined as 32 s. The pKa in series [2] came to 10.

As for `CNCC(C)c1ccc(O)c(O)c1` (racemic), the Time in series [1] amounted to 28 s. In series [2], the pKa was found to be 10.5. Take `CC(CN)c1ccc(O)c(O)c1.Cl` (racemic): in series [1], the Time came to 29 s. The molecule also came in with a pKa in series [2] of 10. Take `NC[C@H](O)c1ccc(O)c(O)c1` [NOREPINEPHRINE]: the Time in series [1] was 32 s. As for `C[C@H](N)Cc1ccc(O)c(O)c1`, in series [1], the Time was 34 s.
